Publication PMC6595297 (British Journal of Clinical Pharmacology, 2019)

Legend:
[1] = Phase I DDI study: pevonedistat plasma PK alone and with fluconazole; type: in vivo, human
Summary of the method: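 Single IV pevonedistat given on day 1 alone and on day 8 with the CYP3A inhibitor. K2EDTA plasma was sampled within 1 h predose, at end of infusion, and at 0.5, 1, 2, 3, 4, 8, 12, 24, 48 and 72 h postdose. Samples were assayed by two GLP-validated LC–MS/MS methods (0.0500–25.0 and 1.00–500 ng mL−1). Noncompartmental PK was used. Day 8/day 1 geometric mean ratios with 90% CIs came from ANOVA (subject random), back-transformed.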

Safety and tolerability = type: in vivo, human
Summary of the method: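 Patients had advanced solid tumours and ECOG PS 0–1. AEs were graded by NCI CTCAE v4.03 and monitored from the first dose of any study drug until 30–40 days after the last dose. The safety population was all patients receiving at least one pevonedistat dose.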

CYP3A4 = settings: in vitro metabolism studies, ref data on file; cited from earlier work
[2] = estimated across doses and schedules, 1‐h IV infusion; cited from earlier work
[3] = Pevonedistat 8 mg m^−2, + fluconazole (day 8) vs alone (day 1), n = 12
[4] = human, plasma, intravenous, 8 mg
[5] = Pevonedistat 8 mg m^−2 + fluconazole (n = 13)
[6] = Pevonedistat 8 mg m^−2 + itraconazole (n = 13)
[7] = Pevonedistat 15 mg m^−2 + itraconazole (n = 6)
[8] = Pevonedistat 20 mg m^−2 + itraconazole (n = 19)
[9] = Pevonedistat + itraconazole, total (n = 38)
[10] = across all study groups, N = 51

NS(=O)(=O)OC[C@@H]1C[C@@H](n2ccc3c(N[C@H]4CCc5ccccc54)ncnc32)C[C@@H]1O [Pevonedistat]
AUClast, geometric LS mean ratio (test/reference) (90% CI) [1, 3]: 110.21 (102.34–118.69) %
AUC∞, geometric LS mean ratio (test/reference) (90% CI) [1, 3]: 110.66 (102.53–119.43) %
C max, geometric LS mean ratio (test/reference) (90% CI) [1, 3]: 98.75 (82.60–118.05) %
AUC(0-inf) [1, 4]: 450 ng·h/mL
AUC(0-t) [1, 4]: 445 ng·h/mL
Cmax [1, 4]: 51.6 ng/mL
AUC(0-inf) ([1]; human, plasma, iv, 8 mg): 450 ng·h/mL
Cmax ([1]; human, plasma, iv, 8 mg): 51.6 ng/mL
clearance ([1]; human, plasma, iv, 8 mg): 528 mL/min
half-life ([1]; human, plasma, iv, 8 mg): 11.1 h
AUC∞ geometric mean ratio, presence vs. absence of fluconazole ([1]; pevonedistat 8 mg m^−2, n = 12): 1.11
Patients who discontinued study treatment due to AEs (Safety and tolerability; N = 51): 12%
Abdominal pain, patients with AE (Safety and tolerability; [5]): 1 (8) n (%)
Anaemia, patients with AE (Safety and tolerability; [5]): 3 (23) n (%)
Asthenia, patients with AE (Safety and tolerability; [5]): 3 (23) n (%)
Constipation, patients with AE (Safety and tolerability; [5]): 3 (23) n (%)
Cough, patients with AE (Safety and tolerability; [5]): 2 (15) n (%)
Decreased appetite, patients with AE (Safety and tolerability; [5]): 4 (31) n (%)
Dehydration, patients with AE (Safety and tolerability; [5]): 1 (8) n (%)
Diarrhoea, patients with AE (Safety and tolerability; [5]): 0 n (%)
Dizziness, patients with AE (Safety and tolerability; [5]): 1 (8) n (%)
Dyspnoea, patients with AE (Safety and tolerability; [5]): 2 (15) n (%)
Fatigue, patients with AE (Safety and tolerability; [5]): 3 (23) n (%)
Headache, patients with AE (Safety and tolerability; [5]): 3 (23) n (%)
Hypokalaemia, patients with AE (Safety and tolerability; [5]): 0 n (%)
Hyponatraemia, patients with AE (Safety and tolerability; [5]): 2 (15) n (%)
Nausea, patients with AE (Safety and tolerability; [5]): 3 (23) n (%)
Vomiting, patients with AE (Safety and tolerability; [5]): 3 (23) n (%)
Abdominal pain, patients with AE (Safety and tolerability; [6]): 3 (23) n (%)
Anaemia, patients with AE (Safety and tolerability; [6]): 3 (23) n (%)
Asthenia, patients with AE (Safety and tolerability; [6]): 2 (15) n (%)
Constipation, patients with AE (Safety and tolerability; [6]): 2 (15) n (%)
Cough, patients with AE (Safety and tolerability; [6]): 4 (31) n (%)
Decreased appetite, patients with AE (Safety and tolerability; [6]): 3 (23) n (%)
Dehydration, patients with AE (Safety and tolerability; [6]): 3 (23) n (%)
Diarrhoea, patients with AE (Safety and tolerability; [6]): 4 (31) n (%)
Dizziness, patients with AE (Safety and tolerability; [6]): 2 (15) n (%)
Dyspnoea, patients with AE (Safety and tolerability; [6]): 1 (8) n (%)
Fatigue, patients with AE (Safety and tolerability; [6]): 3 (23) n (%)
Headache, patients with AE (Safety and tolerability; [6]): 0 n (%)
Hypokalaemia, patients with AE (Safety and tolerability; [6]): 2 (15) n (%)
Hyponatraemia, patients with AE (Safety and tolerability; [6]): 1 (8) n (%)
Nausea, patients with AE (Safety and tolerability; [6]): 1 (8) n (%)
Vomiting, patients with AE (Safety and tolerability; [6]): 2 (15) n (%)
Abdominal pain, patients with AE (Safety and tolerability; [7]): 1 (17) n (%)
Anaemia, patients with AE (Safety and tolerability; [7]): 2 (33) n (%)
Asthenia, patients with AE (Safety and tolerability; [7]): 0 n (%)
Constipation, patients with AE (Safety and tolerability; [7]): 0 n (%)
Cough, patients with AE (Safety and tolerability; [7]): 0 n (%)
Decreased appetite, patients with AE (Safety and tolerability; [7]): 1 (17) n (%)
Dehydration, patients with AE (Safety and tolerability; [7]): 2 (33) n (%)
Diarrhoea, patients with AE (Safety and tolerability; [7]): 1 (17) n (%)
Dizziness, patients with AE (Safety and tolerability; [7]): 1 (17) n (%)
Dyspnoea, patients with AE (Safety and tolerability; [7]): 2 (33) n (%)
Fatigue, patients with AE (Safety and tolerability; [7]): 1 (17) n (%)
Headache, patients with AE (Safety and tolerability; [7]): 0 n (%)
Hypokalaemia, patients with AE (Safety and tolerability; [7]): 2 (33) n (%)
Hyponatraemia, patients with AE (Safety and tolerability; [7]): 1 (17) n (%)
Nausea, patients with AE (Safety and tolerability; [7]): 0 n (%)
Vomiting, patients with AE (Safety and tolerability; [7]): 1 (17) n (%)
Abdominal pain, patients with AE (Safety and tolerability; [8]): 2 (11) n (%)
Anaemia, patients with AE (Safety and tolerability; [8]): 6 (32) n (%)
Asthenia, patients with AE (Safety and tolerability; [8]): 2 (11) n (%)
Constipation, patients with AE (Safety and tolerability; [8]): 3 (16) n (%)
Cough, patients with AE (Safety and tolerability; [8]): 1 (5) n (%)
Decreased appetite, patients with AE (Safety and tolerability; [8]): 4 (21) n (%)
Dehydration, patients with AE (Safety and tolerability; [8]): 2 (11) n (%)
Diarrhoea, patients with AE (Safety and tolerability; [8]): 6 (32) n (%)
Dizziness, patients with AE (Safety and tolerability; [8]): 4 (21) n (%)
Dyspnoea, patients with AE (Safety and tolerability; [8]): 3 (16) n (%)
Fatigue, patients with AE (Safety and tolerability; [8]): 8 (42) n (%)
Headache, patients with AE (Safety and tolerability; [8]): 6 (32) n (%)
Hypokalaemia, patients with AE (Safety and tolerability; [8]): 3 (16) n (%)
Hyponatraemia, patients with AE (Safety and tolerability; [8]): 2 (11) n (%)
Nausea, patients with AE (Safety and tolerability; [8]): 2 (11) n (%)
Vomiting, patients with AE (Safety and tolerability; [8]): 6 (32) n (%)
Abdominal pain, patients with AE (Safety and tolerability; [9]): 6 (16) n (%)
Anaemia, patients with AE (Safety and tolerability; [9]): 11 (29) n (%)
Asthenia, patients with AE (Safety and tolerability; [9]): 4 (11) n (%)
Constipation, patients with AE (Safety and tolerability; [9]): 5 (13) n (%)
Cough, patients with AE (Safety and tolerability; [9]): 5 (13) n (%)
Decreased appetite, patients with AE (Safety and tolerability; [9]): 8 (21) n (%)
Dehydration, patients with AE (Safety and tolerability; [9]): 7 (18) n (%)
Diarrhoea, patients with AE (Safety and tolerability; [9]): 11 (29) n (%)
Dizziness, patients with AE (Safety and tolerability; [9]): 7 (18) n (%)
Dyspnoea, patients with AE (Safety and tolerability; [9]): 6 (16) n (%)
Fatigue, patients with AE (Safety and tolerability; [9]): 12 (32) n (%)
Headache, patients with AE (Safety and tolerability; [9]): 6 (16) n (%)
Hypokalaemia, patients with AE (Safety and tolerability; [9]): 7 (18) n (%)
Hyponatraemia, patients with AE (Safety and tolerability; [9]): 4 (11) n (%)
Nausea, patients with AE (Safety and tolerability; [9]): 3 (8) n (%)
Vomiting, patients with AE (Safety and tolerability; [9]): 9 (24) n (%)
Abdominal pain, patients with AE (Safety and tolerability; Total (N = 51)): 7 (14) n (%)
Anaemia, patients with AE (Safety and tolerability; Total (N = 51)): 14 (27) n (%)
Asthenia, patients with AE (Safety and tolerability; Total (N = 51)): 7 (14) n (%)
Constipation, patients with AE (Safety and tolerability; Total (N = 51)): 8 (16) n (%)
Cough, patients with AE (Safety and tolerability; Total (N = 51)): 7 (14) n (%)
Decreased appetite, patients with AE (Safety and tolerability; Total (N = 51)): 12 (24) n (%)
Dehydration, patients with AE (Safety and tolerability; Total (N = 51)): 8 (16) n (%)
Diarrhoea, patients with AE (Safety and tolerability; Total (N = 51)): 11 (22) n (%)
Dizziness, patients with AE (Safety and tolerability; Total (N = 51)): 8 (16) n (%)
Dyspnoea, patients with AE (Safety and tolerability; Total (N = 51)): 8 (16) n (%)
Fatigue, patients with AE (Safety and tolerability; Total (N = 51)): 15 (29) n (%)
Headache, patients with AE (Safety and tolerability; Total (N = 51)): 9 (18) n (%)
Hypokalaemia, patients with AE (Safety and tolerability; Total (N = 51)): 7 (14) n (%)
Hyponatraemia, patients with AE (Safety and tolerability; Total (N = 51)): 6 (12) n (%)
Nausea, patients with AE (Safety and tolerability; Total (N = 51)): 6 (12) n (%)
Vomiting, patients with AE (Safety and tolerability; Total (N = 51)): 12 (24) n (%)
Drug‐related AE: anaemia, patients (Safety and tolerability; [10]): 6%
Drug‐related AE: decreased appetite, patients (Safety and tolerability; [10]): 6%
Drug‐related AE: diarrhoea, patients (Safety and tolerability; [10]): 10%
Drug‐related AE: fatigue, patients (Safety and tolerability; [10]): 6%
Drug‐related AE: increased AST, patients (Safety and tolerability; [10]): 6%
Drug‐related AE: nausea, patients (Safety and tolerability; [10]): 8%
Drug‐related AE: pruritus, patients (Safety and tolerability; [10]): 6%
Drug‐related AE: vomiting, patients (Safety and tolerability; [10]): 12%
Patients who died during Part A (not related to study drug) (Safety and tolerability; safety population, N = 51): 14%
Patients who experienced at least one drug‐related AE (Safety and tolerability; safety population, N = 51): 55%
Patients with at least one grade ≥3 AE (Safety and tolerability; safety population, N = 51): 43%
Patients with serious AEs (not deemed drug‐related) (Safety and tolerability; safety population, N = 51): 25%
Patients who experienced at least one AE (Safety and tolerability; safety population, N = 51, all study groups): 98%
Contribution of CYP3A4 to pevonedistat biotransformation (CYP3A4): 97%
Mean terminal elimination half‐life (t 1/2) [2]: 10 to 11 h
